# Data reported in ChEMBL document CHEMBL5649170, “Sustained microglial depletion with CSF1R inhibitor impairs parenchymal plaque development in an Alzheimer's disease model” (Nat Commun, 2019).
# Activity calls are given as the source filed them. The calls are words filed in the database; no cut-off is given here.
# Columns and labels:
# Aurora kinase A = Aurora kinase A (Homo sapiens, UniProt O14965); assay: Inhibition of AURKA (unknown origin)
# [1] = target: Death-associated protein kinase 1 (Homo sapiens, UniProt P53355); assay: Inhibition of DAPK1 (unknown origin)
# [2] = target: Tyrosine-protein kinase Fer (Homo sapiens, UniProt P16591); assay: Inhibition of FER (unknown origin)
# [3] = target: Fibroblast growth factor receptor 1 (Homo sapiens, UniProt P11362); assay: Inhibition of FGFR1 (unknown origin)
# [4] = target: Tyrosine-protein kinase JAK3 (Homo sapiens, UniProt P52333); assay: Inhibition of JAK3 (unknown origin)
# [5] = target: MAP/microtubule affinity-regulating kinase 4 (Homo sapiens, UniProt Q96L34); assay: Inhibition of MARK4 (unknown origin)
# [6] = target: Receptor-type tyrosine-protein kinase FLT3 (Homo sapiens, UniProt P36888); assay: Inhibition of FLT3 (unknown origin) in presence of ATP by enzymatic assay
# [7] = AUC (0 to infinity) in male rat at 1.13 mg/kg, iv administered as single dose; assay type: ADME, organism-based; conditions: in vivo
# [8] = Volume of distribution at steady state in mouse at 1.92 mg/kg, iv administered as single dose; assay type: ADME, organism-based; conditions: in vivo, read-out: Vdss
# [9] = AUC (0 to 24 hrs) in mouse brain at 300 ppm administered as rodent chow for 14 days; assay type: ADME, tissue-based; conditions: route po, time 14 day
# [10] = Toxicity in wildtype mouse assessed as average speed at 1200 ppm administered as rodent chow for 10 to 24 weeks by Open field test (reference value: 0.044 to 0.09 meter/s); conditions: in vivo, po, time 10-24 weeks
# Mus musculus [11] = assay: Antialzheimer activity in 5XFAD mouse assessed as number of triads at 1200 ppm administered as rodent chow for 10 to 24 weeks by Y-maze test (reference value: 3 to 9); assay type: functional; conditions: route po, time 10-24 weeks
# Procedure, shortened: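 Y-maze: the sequence of arm entries was scored live and video-recorded. Triads were counted as sequential entries into three different arms. Mice had received 1200 ppm PLX5622 or control chow from 1.5 months of age.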
# Mus musculus [12] = assay: Antialzheimer activity in 5XFAD mouse assessed as A11 protein intensity at 1200 ppm administered as rodent chow starting from 1.5 months and measured after 7 months by immunoblot analysis (reference value: 54.431 to 142.272 a.u.); assay type: functional; conditions: route po, time 5.5 months, 4015 h
# [13] = target: T1, Macrophage colony-stimulating factor 1 receptor (Mus musculus) (UniProt P09581); assay: In vivo inhibition of CSF1R in wildtype mouse assessed as iron reactivity by measuring hemosiderin intensity of prussian blue staining in thalamus at 1200 ppm administered as rodent chow starting from 1.5 months and measured after 7 months by confocal microscopic analysis (reference value: 0.068 to 2.717 a.u.); assay type: functional; conditions: route po, time 5.5 months
# T1 sequence (whole entry): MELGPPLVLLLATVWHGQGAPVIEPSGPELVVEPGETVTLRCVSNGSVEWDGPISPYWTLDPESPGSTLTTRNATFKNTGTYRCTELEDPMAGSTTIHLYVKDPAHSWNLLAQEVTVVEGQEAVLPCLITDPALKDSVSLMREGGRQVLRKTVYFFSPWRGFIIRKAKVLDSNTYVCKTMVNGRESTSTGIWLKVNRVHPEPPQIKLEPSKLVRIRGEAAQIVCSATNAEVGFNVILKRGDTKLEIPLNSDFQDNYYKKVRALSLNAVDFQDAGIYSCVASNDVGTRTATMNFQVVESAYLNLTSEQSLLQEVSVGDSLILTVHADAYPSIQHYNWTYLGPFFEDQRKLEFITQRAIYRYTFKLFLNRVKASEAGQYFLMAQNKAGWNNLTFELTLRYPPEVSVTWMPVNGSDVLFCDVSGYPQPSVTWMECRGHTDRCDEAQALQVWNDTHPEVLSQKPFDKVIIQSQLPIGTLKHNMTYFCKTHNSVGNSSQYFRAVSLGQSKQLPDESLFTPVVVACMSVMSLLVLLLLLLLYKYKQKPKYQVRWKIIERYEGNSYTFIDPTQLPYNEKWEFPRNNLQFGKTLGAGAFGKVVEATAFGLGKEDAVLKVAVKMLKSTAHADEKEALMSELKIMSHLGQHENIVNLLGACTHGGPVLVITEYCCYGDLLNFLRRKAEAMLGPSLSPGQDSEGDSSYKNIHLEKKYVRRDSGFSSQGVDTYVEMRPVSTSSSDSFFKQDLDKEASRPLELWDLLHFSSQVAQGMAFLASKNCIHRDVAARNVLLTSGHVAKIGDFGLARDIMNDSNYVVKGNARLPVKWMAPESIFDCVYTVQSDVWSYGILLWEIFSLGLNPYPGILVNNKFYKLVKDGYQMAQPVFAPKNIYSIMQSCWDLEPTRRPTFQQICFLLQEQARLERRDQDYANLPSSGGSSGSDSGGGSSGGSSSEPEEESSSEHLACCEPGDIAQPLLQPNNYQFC
# Procedure, shortened: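 Wild-type or 5xFAD mice fed PLX5622 (1200 ppm) in AIN-76A chow from 1.5 months of age, examined in 4- and 7-month-old cohorts. Brain sections stained with a Prussian blue kit per kit instructions to detect iron deposits (microbleeds).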
# Mus musculus [14] = assay: Antialzheimer activity in 5XFAD mouse assessed as alteration in plaque morphology in cortex at 1200 ppm administered as rodent chow starting from 1.5 months and measured after 7 months by Thio-S labeling based confocal microscopic analysis; assay type: functional, organism-based; conditions: route po, time 5.5 months
# [15] = Effect on C1qa gene expression in wild type mouse thalamus at 1200 ppm administered as rodent chow starting from 1.5 months and measured after 7 months by RNA-Seq analysis (reference value: 19.070 to 32.518); assay type: functional; conditions: route po, time 5.5 months, 4015 h
# Procedure, shortened: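 WT and 5xFAD mice were treated with 1200 ppm PLX5622 chow or control chow from 1.5 to 7 months of age. Brains were microdissected into cortex, hippocampus and thalamus, and RNA was extracted from tissue powder. Whole-transcriptome RNA-Seq libraries were sequenced, with n = 4 per group per region (48 samples).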
# [16] = Effect on Hexb gene expression in 5XFAD mouse hippocampus at 1200 ppm administered as rodent chow starting from 1.5 months and measured after 7 months by RNA-Seq analysis (reference value: 90.736 to 123.2 RPKM); assay type: functional; conditions: route po, time 5.5 months, 4015 h
# [17] = Effect on ccl6 gene expression in wild type mouse cortex at 1200 ppm administered as rodent chow starting from 1.5 months and measured after 7 months by RNA-Seq analysis (reference value: 0.280 to 1.162 RPKM); assay type: functional; conditions: route po, time 5.5 months, 4015 h
# [18] = Effect on ccl6 gene expression in wild type mouse hippocampus at 1200 ppm administered as rodent chow starting from 1.5 months and measured after 7 months by RNA-Seq analysis (reference value: 0.451 to 0.597 RPKM); assay type: functional; conditions: route po, time 5.5 months, 4015 h
# [19] = Prevention of Scn1b gene downregulation in 5XFAD mouse hippocampus assessed as percent change in Reads Per kilo base per Million mapped reads at 1200 ppm administered as rodent chow starting from 1.5 months and measured after 7 months by RNA-Seq analysis (reference value: 53.15 to 80.717 %); assay type: functional; conditions: route po, time 5.5 months, 4015 h
# [20] = Prevention of Rnf217 gene downregulation in 5XFAD mouse hippocampus assessed as percent change in Reads Per kilo base per Million mapped reads at 1200 ppm administered as rodent chow starting from 1.5 months and measured after 7 months by RNA-Seq analysis (reference value: 66.726 to 80.840 %); assay type: functional; conditions: route po, time 5.5 months, 4015 h
# Chain of MAP/microtubule affinity-regulating kinase 4 (Q96L34 whole entry): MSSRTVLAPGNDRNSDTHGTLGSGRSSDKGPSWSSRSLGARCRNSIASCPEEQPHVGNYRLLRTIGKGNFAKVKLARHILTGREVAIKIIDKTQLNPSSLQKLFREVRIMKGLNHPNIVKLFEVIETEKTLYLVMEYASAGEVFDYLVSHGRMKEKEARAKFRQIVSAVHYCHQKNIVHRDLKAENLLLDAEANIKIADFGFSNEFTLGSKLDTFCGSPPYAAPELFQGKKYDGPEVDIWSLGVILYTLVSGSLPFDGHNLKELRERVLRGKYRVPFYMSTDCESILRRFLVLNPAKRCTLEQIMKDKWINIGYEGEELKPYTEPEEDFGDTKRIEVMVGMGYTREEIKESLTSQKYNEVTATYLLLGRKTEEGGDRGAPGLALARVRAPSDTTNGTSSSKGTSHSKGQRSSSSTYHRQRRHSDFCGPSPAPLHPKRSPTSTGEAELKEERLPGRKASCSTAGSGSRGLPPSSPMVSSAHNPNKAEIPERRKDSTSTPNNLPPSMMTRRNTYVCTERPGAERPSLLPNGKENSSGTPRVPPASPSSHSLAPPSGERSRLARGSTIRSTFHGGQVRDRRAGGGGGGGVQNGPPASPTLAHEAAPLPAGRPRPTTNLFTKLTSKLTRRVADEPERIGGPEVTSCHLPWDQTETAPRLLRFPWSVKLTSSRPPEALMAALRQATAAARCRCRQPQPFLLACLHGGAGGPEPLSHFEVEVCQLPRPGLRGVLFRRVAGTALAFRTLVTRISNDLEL
# Chain of Fibroblast growth factor receptor 1 (P11362 whole entry): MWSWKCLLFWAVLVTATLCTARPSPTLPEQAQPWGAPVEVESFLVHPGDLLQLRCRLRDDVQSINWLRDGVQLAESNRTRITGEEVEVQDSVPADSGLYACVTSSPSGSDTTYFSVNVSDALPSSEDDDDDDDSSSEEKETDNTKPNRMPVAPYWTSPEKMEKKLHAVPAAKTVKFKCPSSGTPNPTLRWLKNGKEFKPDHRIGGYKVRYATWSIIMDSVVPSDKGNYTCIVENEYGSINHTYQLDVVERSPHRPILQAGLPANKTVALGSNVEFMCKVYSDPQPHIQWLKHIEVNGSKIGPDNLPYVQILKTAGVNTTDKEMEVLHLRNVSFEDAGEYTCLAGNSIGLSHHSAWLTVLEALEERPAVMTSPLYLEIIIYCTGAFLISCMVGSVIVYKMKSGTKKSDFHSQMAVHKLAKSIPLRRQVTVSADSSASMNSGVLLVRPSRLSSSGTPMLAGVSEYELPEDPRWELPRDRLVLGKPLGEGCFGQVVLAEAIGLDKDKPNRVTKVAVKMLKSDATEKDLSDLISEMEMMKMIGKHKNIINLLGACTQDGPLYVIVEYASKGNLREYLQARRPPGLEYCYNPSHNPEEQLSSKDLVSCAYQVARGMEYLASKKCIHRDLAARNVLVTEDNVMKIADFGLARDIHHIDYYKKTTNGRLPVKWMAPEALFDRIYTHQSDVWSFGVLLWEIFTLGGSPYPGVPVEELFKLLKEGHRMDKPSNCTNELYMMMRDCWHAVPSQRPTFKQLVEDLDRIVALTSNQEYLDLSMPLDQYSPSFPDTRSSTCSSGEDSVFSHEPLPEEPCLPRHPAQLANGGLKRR
# Chain of Aurora kinase A (O14965 whole entry): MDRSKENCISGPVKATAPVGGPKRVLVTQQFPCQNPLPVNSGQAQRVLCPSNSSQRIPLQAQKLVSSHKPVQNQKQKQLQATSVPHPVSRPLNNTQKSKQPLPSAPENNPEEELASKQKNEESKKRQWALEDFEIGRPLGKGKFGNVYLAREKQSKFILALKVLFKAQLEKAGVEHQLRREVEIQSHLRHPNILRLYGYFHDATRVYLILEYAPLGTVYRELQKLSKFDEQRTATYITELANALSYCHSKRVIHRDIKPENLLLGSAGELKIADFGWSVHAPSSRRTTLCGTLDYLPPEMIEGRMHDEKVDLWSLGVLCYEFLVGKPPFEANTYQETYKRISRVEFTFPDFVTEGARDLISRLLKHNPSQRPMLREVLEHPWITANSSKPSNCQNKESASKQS
# Chain of Death-associated protein kinase 1 (P53355 whole entry): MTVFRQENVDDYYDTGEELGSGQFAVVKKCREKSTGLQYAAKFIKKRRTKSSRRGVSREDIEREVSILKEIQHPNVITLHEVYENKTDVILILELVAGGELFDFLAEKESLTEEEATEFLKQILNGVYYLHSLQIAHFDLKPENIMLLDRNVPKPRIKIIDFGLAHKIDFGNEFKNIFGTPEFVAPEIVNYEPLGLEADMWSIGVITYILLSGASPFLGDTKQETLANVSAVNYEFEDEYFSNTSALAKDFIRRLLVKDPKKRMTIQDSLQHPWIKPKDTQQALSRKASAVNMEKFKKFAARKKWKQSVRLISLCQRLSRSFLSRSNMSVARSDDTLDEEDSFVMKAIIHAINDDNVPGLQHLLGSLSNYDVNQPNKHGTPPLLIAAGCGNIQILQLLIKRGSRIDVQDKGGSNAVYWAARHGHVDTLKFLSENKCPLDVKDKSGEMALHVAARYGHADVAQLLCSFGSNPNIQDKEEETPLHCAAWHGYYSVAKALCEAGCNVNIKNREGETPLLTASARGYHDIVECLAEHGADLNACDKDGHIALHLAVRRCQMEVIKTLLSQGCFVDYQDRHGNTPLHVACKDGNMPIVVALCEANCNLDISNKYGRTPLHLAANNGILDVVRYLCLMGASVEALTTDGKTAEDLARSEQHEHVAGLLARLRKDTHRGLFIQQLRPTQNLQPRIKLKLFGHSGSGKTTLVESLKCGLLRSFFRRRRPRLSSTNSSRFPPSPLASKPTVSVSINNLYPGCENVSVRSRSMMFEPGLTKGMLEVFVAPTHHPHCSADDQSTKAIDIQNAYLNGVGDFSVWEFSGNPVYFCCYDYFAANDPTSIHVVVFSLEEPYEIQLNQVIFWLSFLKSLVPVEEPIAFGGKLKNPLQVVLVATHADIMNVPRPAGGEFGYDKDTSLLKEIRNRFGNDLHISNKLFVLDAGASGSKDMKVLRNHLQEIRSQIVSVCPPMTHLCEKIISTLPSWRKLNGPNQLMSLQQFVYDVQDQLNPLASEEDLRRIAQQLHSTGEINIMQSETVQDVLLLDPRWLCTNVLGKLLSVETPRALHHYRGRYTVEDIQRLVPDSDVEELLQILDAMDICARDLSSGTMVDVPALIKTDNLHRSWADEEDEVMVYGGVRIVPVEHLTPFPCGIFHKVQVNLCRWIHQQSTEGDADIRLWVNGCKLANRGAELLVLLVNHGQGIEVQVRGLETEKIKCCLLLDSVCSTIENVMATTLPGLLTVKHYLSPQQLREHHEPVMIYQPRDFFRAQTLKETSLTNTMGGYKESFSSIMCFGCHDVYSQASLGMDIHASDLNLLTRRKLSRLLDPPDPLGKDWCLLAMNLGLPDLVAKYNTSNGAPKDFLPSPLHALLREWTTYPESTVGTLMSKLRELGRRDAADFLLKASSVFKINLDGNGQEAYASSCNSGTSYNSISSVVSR
# Chain of Receptor-type tyrosine-protein kinase FLT3 (P36888 whole entry): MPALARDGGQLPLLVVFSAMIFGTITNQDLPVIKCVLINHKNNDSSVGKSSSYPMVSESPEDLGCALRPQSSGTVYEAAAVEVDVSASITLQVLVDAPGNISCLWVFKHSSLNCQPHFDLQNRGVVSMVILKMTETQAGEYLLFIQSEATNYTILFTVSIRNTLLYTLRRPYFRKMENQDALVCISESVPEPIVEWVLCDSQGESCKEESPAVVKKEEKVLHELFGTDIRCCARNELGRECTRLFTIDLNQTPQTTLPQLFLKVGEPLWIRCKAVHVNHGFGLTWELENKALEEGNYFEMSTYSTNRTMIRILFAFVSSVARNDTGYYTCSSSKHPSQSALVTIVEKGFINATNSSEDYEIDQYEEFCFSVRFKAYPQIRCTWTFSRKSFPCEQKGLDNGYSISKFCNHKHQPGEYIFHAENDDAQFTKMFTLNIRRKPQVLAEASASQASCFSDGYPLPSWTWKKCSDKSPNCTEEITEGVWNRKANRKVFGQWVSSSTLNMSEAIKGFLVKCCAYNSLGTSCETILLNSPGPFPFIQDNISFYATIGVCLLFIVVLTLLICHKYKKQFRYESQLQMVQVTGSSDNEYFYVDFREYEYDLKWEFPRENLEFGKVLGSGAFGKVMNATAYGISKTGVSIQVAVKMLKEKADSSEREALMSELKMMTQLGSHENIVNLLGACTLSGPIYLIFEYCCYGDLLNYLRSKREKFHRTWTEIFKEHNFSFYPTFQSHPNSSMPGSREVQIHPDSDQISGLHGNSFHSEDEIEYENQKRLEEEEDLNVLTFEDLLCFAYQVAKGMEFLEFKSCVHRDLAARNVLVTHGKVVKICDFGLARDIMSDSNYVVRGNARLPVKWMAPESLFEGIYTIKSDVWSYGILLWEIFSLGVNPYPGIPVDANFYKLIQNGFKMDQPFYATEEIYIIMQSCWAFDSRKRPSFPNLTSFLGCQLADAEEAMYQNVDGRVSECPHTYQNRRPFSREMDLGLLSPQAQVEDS
compound,measurement,setting,value
COc1ncc(F)cc1CNc1ccc(Cc2c[nH]c3ncc(C)cc23)c(F)n1 [PLX-5622],IC50,Aurora kinase A,> 1000 nM
same,IC50,[1],> 1000 nM
same,IC50,[2],> 1000 nM
same,IC50,[3],> 1000 nM
same,IC50,[4],> 1000 nM
same,IC50,[5],> 1000 nM
same,IC50,[6],390 nM
same,AUC(0-inf),[7],2630 ng·h/mL
same,Vd,[8],0.34 L/kg
same,AUC at 336 h,[9],23100 ng·h/mL
same,Activity,[10],0.03 meter/s
same,Activity,Mus musculus [11],2
same,Flu intensity,Mus musculus [12],21.124 a.u.
same,Flu intensity,[13],0.086 a.u.
same,Activity,Mus musculus [14],Active
same,Activity,[15],0 RPKM
same,Activity,[16],16.382 RPKM
same,Activity,[17],0 RPKM
same,Activity,[18],0 RPKM
same,Activity,[19],84.37%
same,Activity,[20],95.371%
